Measured values published in ChEMBL document CHEMBL2434966, “Novel N-4-piperazinyl-ciprofloxacin-chalcone hybrids: synthesis, physicochemical properties, anticancer and topoisomerase I and II inhibitory activity” (Eur J Med Chem, 2013).

Experiments:
[1] = tested on: OVCAR-4; assay: Growth inhibition of human OVCAR4 cells after 48 hrs by sulforhodamine B assay; type: functional; conditions: OVCAR-4, 48 h; for CC50: read-out: LC50 (the source's name)
Method in brief: (§1)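 NCI five-dose screen on the full 60-cell-line panel. Cells were given 10-fold dilutions from 10^-4 to 10^-8 M with continuous 48 h exposure, and growth was read by SRB staining. Percent growth was taken from time-zero, control and treated absorbances. GI50, TGI and LC50 were then derived, the GI50 being the concentration that gives a 50% lower net protein increase than control.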

[2] = tested on: SK-MEL-28; assay: Growth inhibition of human SK-MEL-28 cells after 48 hrs by sulforhodamine B assay; type: functional; conditions: SK-MEL-28, 48 h; for CC50: read-out: LC50 (the source's name); method in brief: as §1
[3] = tested on: SK-OV-3; assay: Growth inhibition of human SKOV3 cells after 48 hrs by sulforhodamine B assay; type: functional; conditions: SK-OV-3, 48 h; method in brief: as §1
[4] = tested on: ACHN; assay: Growth inhibition of human ACHN cells after 48 hrs by sulforhodamine B assay; type: functional; conditions: for CC50: read-out: LC50 (the source's name)
Method in brief: (§2)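 NCI 60-panel five-dose test at 10-fold dilutions, 10^-4 to 10^-8 M, with 48 h continuous exposure and SRB protein read-out. Percent growth derived from time-zero, untreated-control and treated absorbances. GI50 is the concentration where [(Ti-Tz)/(C-Tz)]×100 = 50. TGI is taken at Ti = Tz. LC50 is taken at [(Ti-Tz)/Tz]×100 = -50.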

[5] = tested on: NCI-H322M; assay: Growth inhibition of human NCI-H322M cells assessed as cell growth at 10^-5 M after 48 hrs by sulforhodamine B assay; type: functional; conditions: read-out: Activity
Method in brief: (§3)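 NCI 60-cell-line primary one-dose screen. Cells were exposed to a single 10^-5 M concentration for 48 h. The end point was sulforhodamine B protein staining, read spectrophotometrically. Results are reported as percent growth of treated cells relative to untreated control cells.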

[6] = tested on: MDA-MB-435; assay: Growth inhibition of human MDA-MB-435 cells after 48 hrs by sulforhodamine B assay; type: functional; conditions: MDA-MB-435, 48 h; method in brief: as §1
[7] = molecular target: T1, DNA topoisomerase 1 (Homo sapiens) (UniProt P11387); assay: Inhibition of human recombinant topoisomerase 1-mediated relaxation of supercoiled pBR322 DNA at 20 uM after 30 mins by agarose gel electrophoresis relative to control
T1 sequence (whole entry): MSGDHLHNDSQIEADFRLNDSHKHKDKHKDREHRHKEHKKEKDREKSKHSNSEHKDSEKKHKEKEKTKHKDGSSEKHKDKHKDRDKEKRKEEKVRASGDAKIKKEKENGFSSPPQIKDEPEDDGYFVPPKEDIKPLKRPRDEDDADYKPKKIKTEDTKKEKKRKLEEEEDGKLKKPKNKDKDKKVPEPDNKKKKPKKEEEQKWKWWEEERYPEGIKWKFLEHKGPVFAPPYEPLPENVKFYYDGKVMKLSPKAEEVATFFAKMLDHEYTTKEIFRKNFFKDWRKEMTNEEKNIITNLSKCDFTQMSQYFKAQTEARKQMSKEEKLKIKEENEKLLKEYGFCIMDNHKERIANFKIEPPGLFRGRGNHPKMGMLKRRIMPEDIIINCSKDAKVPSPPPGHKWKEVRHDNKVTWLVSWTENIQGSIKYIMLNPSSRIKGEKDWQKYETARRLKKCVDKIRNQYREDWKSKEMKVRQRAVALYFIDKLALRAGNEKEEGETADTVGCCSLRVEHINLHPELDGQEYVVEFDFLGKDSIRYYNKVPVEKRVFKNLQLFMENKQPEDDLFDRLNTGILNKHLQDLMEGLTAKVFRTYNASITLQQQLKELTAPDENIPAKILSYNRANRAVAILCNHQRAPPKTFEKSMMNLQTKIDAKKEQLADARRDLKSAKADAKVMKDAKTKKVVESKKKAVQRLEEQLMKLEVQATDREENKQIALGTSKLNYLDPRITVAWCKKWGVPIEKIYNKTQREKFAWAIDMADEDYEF
Method in brief: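 Recombinant human topo I (0.4 units) with 100 ng supercoiled pBR322, 37 °C for 30 min in Tris-HCl pH 7.9, 150 mM NaCl, 0.1% BSA, 1 mM spermidine, 5% glycerol. Compounds came from 20 mM DMSO stocks, with matched DMSO in the enzyme-only control. Stopped with sarcosyl; 1% agarose/TAE gel, ethidium stain, UV densitometry. Camptothecin was the positive control.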

[8] = tested on: SK-OV-3; assay: Growth inhibition of human SKOV3 cells assessed as cell growth at 10^-5 M after 48 hrs by sulforhodamine B assay; type: functional; conditions: SK-OV-3, 48 h, read-out: Activity; method in brief: as §3
[9] = tested on: HOP-92; assay: Growth inhibition of human HOP92 cells after 48 hrs by sulforhodamine B assay; type: functional; conditions: HOP-92, 48 h; method in brief: as §2

Compound	GI50 [1] [µM]	TGI [1] [µM]	CC50 [1] [µM]	GI50 [2] [µM]	TGI [2] [µM]	CC50 [2] [µM]	GI50 [3] [µM]	LC50 [3] [µM]	TGI [3] [µM]	GI50 [4] [µM]	TGI [4] [µM]	CC50 [4] [µM]	growth at 10 µM [5] [%]	GI50 [6] [µM]	LC50 [6] [µM]	TGI [6] [µM]	inhibition [7] [%]	growth at 10 µM [8] [%]	also measured
COc1cc(/C=C/C(=O)c2ccc(NC(=O)CN3CCN(c4cc5c(cc4F)c(=O)c(C(=O)O)cn5C4CC4)CC3)cc2)cc(OC)c1OC	1.61	84.6	> 100	1.1	17	98.2	3.57	> 100	> 100	0.45	7.09	> 100	-7.05	0.3	> 100	1.7	11.5	33.3	–
O=C(CN1CCN(c2cc3c(cc2F)c(=O)c(C(=O)O)cn3C2CC2)CC1)Nc1ccc(C(=O)/C=C/c2ccccc2)cc1	9.47	> 100	> 100	18.8	> 100	> 100	27.3	> 100	> 100	3.3	31.9	> 100	73.7	2.94	> 100	> 100	6.4	93.6	GI50 [9]: 0.43 µM; TGI [9]: 3.82 µM; CC50 ([9]; read-out: LC50 (the source's name)): > 100 µM
